Experimental data published in ChEMBL document CHEMBL3877264, “Quinolidene-rhodanine conjugates: Facile synthesis and biological evaluation” (Eur J Med Chem, 2017).
Values after ≈ are worked out from the molar mass of the structure shown.

Key:
[1] = Selectivity index, ratio of GI50 for human A549 cells to MIC for Mycobacterium tuberculosis H37Ra ATCC 25177 at dormant stage; format: toxicity, cell-based; settings: read-out: Selectivity Index
Procedure, shortened: (§1)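 SI is the cell-line GI50 divided by the dormant-stage mycobacterial MIC. […] THP-1 macrophages were PMA-differentiated for 24 h.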

[2] = test system: Mycobacterium tuberculosis; assay: Growth inhibition of Mycobacterium tuberculosis H37Ra ATCC 25177 at dormant stage at 1.56 ug/ml measured after 12 days by XTT dye based two fold dilution method relative to control; format: functional; settings: H37Ra ATCC 25177, 288 h, read-out: GI
Procedure, shortened: (§2)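 MTB H37Ra was grown in Dubos medium, then exposed in Mycobacterium pheli minimal medium (pH 6.6) to compounds dissolved in DMSO. The assay ended on day 8 (active) or day 12 (dormant). Viable cells were measured by XTT reduction menadione assay at 470 nm, blank-corrected, relative to vehicle control. Triplicates were expressed as mean ± SD. MIC came from dose-response curves.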

[3] = test system: Mycobacterium tuberculosis; assay: Growth inhibition of Mycobacterium tuberculosis H37Ra ATCC 25177 at active stage at 1.56 ug/ml measured after 8 days by XTT dye based two fold dilution method relative to control; format: functional; settings: H37Ra ATCC 25177, 192 h, read-out: GI; procedure, shortened: as §2
Escherichia coli = assay: Growth inhibition of Escherichia coli NCIM 2688 at 30 ug/ml measured after 8 hrs relative to control; format: functional; settings: NCIM 2688, 8 h, read-out: GI
Procedure, shortened: (§3)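 Bacteria grown in LB at 37 °C and 180 rpm to OD 1. Compounds added to wells, then 0.1% inoculum of 1 OD culture (620 nm). Growth read as OD at 620 nm after 8 h for gram-negative and after 12 h for gram-positive strains.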

[4] = Cytotoxicity against human HeLa cells at 100 ug/ml assessed as growth inhibition measured after 48 hrs by MTT assay relative to control; format: toxicity, cell-based; settings: read-out: GI
[5] = test system: Mycobacterium tuberculosis; assay: Growth inhibition of Mycobacterium tuberculosis H37Ra ATCC 25177 at dormant stage at 25 ug/ml measured after 12 days by XTT dye based two fold dilution method relative to control; format: functional; settings: H37Ra ATCC 25177, 288 h, read-out: GI; procedure, shortened: as §2
[6] = test system: Mycobacterium tuberculosis; assay: Growth inhibition of Mycobacterium tuberculosis H37Ra ATCC 25177 at dormant stage at 50 ug/ml measured after 12 days by XTT dye based two fold dilution method relative to control; format: functional; settings: H37Ra ATCC 25177, 288 h, read-out: GI; procedure, shortened: as §2
Bacillus subtilis = assay: Antibacterial activity against Bacillus subtilis NCIM 2079 measured after 12 hrs; format: functional; settings: NCIM 2079, 12 h; procedure, shortened: as §3
[7] = Cytotoxicity against human A549 cells assessed as growth inhibition at 100 ug/ml measured after 48 hrs by MTT assay relative to control; format: toxicity, cell-based; settings: read-out: GI
[8] = test system: Mycobacterium tuberculosis; assay: Growth inhibition of Mycobacterium bovis BCG ATCC 35743 at active stage measured after 8 days by nitrate reductase dye based two fold dilution method; format: functional; settings: BCG str. ATCC 35743, 192 h
Procedure, shortened: (§4)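 M. bovis BCG was grown in Dubos medium and assayed in Mycobacterium pheli minimal medium (pH 6.6), with compounds from DMSO stocks. Incubation lasted 8 days for active and 12 days for dormant cultures. Viability was read by nitrate reductase at 540 nm against cell-free blanks, with vehicle set as 100% growth. Primary screen was at 30, 10 and 3 µg/ml, in triplicate, mean ± SD. MIC was taken from dose-response curves.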

[9] = Cytotoxicity against human PANC1 cells assessed as growth inhibition at 100 ug/ml measured after 48 hrs by MTT assay relative to control; format: toxicity, cell-based, PANC-1; settings: read-out: GI
[10] = Cytotoxicity against human A549 cells measured after 48 hrs by MTT assay; format: toxicity, cell-based
[11] = test system: Mycobacterium tuberculosis; assay: Growth inhibition of Mycobacterium tuberculosis H37Ra ATCC 25177 at dormant stage at 3.13 ug/ml measured after 12 days by XTT dye based two fold dilution method relative to control; format: functional; settings: H37Ra ATCC 25177, 288 h, read-out: GI; procedure, shortened: as §2
[12] = test system: Mycobacterium tuberculosis; assay: Growth inhibition of Mycobacterium bovis BCG ATCC 35743 at active stage at 0.78 ug/ml measured after 8 days by nitrate reductase dye based two fold dilution method relative to control; format: functional; settings: BCG str. ATCC 35743, 192 h, read-out: GI; procedure, shortened: as §4
[13] = test system: Mycobacterium tuberculosis; assay: Growth inhibition of Mycobacterium bovis BCG ATCC 35743 at active stage at 100 ug/ml measured after 8 days by nitrate reductase dye based two fold dilution method relative to control; format: functional; settings: BCG str. ATCC 35743, 192 h, read-out: GI
[14] = test system: Mycobacterium tuberculosis; assay: Growth inhibition of Mycobacterium bovis BCG ATCC 35743 at active stage at 12.5 ug/ml measured after 8 days by nitrate reductase dye based two fold dilution method relative to control; format: functional; settings: BCG str. ATCC 35743, 192 h, read-out: GI
[15] = Selectivity index, ratio of GI50 for HUVEC to MIC for Mycobacterium bovis BCG ATCC 35743 at dormant stage; settings: pooled result: one value given for 6 cell lines, strains, targets or settings; procedure, shortened: as §1
[16] = test system: Mycobacterium tuberculosis; assay: Growth inhibition of Mycobacterium bovis BCG ATCC 35743 at active stage at 25 ug/ml measured after 8 days by nitrate reductase dye based two fold dilution method relative to control; format: functional; settings: BCG str. ATCC 35743, 192 h, read-out: GI; procedure, shortened: as §4
[17] = test system: Mycobacterium tuberculosis; assay: Growth inhibition of Mycobacterium bovis BCG ATCC 35743 at dormant stage at 50 ug/ml measured after 12 days by nitrate reductase dye based two fold dilution method relative to control; format: functional; settings: BCG str. ATCC 35743, 288 h, read-out: GI; procedure, shortened: as §4
[18] = test system: Mycobacterium tuberculosis; assay: Growth inhibition of Mycobacterium bovis BCG ATCC 35743 at dormant stage at 25 ug/ml measured after 12 days by nitrate reductase dye based two fold dilution method relative to control; format: functional; settings: BCG str. ATCC 35743, 288 h, read-out: GI; procedure, shortened: as §4

| Compound | selectivity ratio [1] | inhibition of growth at 1.56 µg/mL [2] [%] | inhibition of growth at 1.56 µg/mL [3] [%] | inhibition of growth at 30 µg/mL (Escherichia coli) [%] | inhibition at 48 h, 100 ug/ml [4] [%] | inhibition of growth at 25 µg/mL [5] [%] | inhibition of growth at 50 µg/mL [6] [%] | MIC (Bacillus subtilis) [mg/L] | inhibition at 48 h, 100 ug/ml [7] [%] | IC50 [8] [mg/L] | IC90 [8] [mg/L] | inhibition at 48 h, 100 ug/ml [9] [%] | GI50 at 48 h [10] [mg/L] | inhibition of growth at 3.13 µg/mL [11] [%] | inhibition of growth at 0.78 µg/mL [12] [%] | inhibition of growth at 100 µg/mL [13] [%] | inhibition of growth at 12.5 µg/mL [14] [%] | Selectivity Index [15] | inhibition of growth at 50 µg/mL [17] [%] | inhibition of growth at 25 µg/mL [18] [%] | also measured |
| --- | --- | --- | --- | --- | --- | --- | --- | --- | --- | --- | --- | --- | --- | --- | --- | --- | --- | --- | --- | --- | --- |
| Cc1cccc2cc(/C=C3\SC(=S)N(CC(=O)O)C3=O)c(Cl)nc12 | 5 | 15.7 | -2.86 | -0.186 | 3.1 | 96.8 | 102 | > 30 | 15.6 | > 30 | > 30 | 5.9 | > 100 | 11.5 | – | – | – | – | – | – | – |
| O=C1NC(=S)S/C1=C\c1cc2cc(F)ccc2nc1Cl | 5.6 | -0.73 | 31.9 | 46.4 | 20 | 95.7 | 110 | > 30 | 40 | 2.4 (≈ 7.39 µM) | 4.2 (≈ 12.9 µM) | 37.5 | > 100 | 28.4 | -54.6 | 97.7 | 98.3 | 18.9 | 100 | 100 | inhibition of growth at 25 µg/mL [16]: 99% |
| O=C1NC(=S)S/C1=C\c1cc2cc(Cl)ccc2nc1Cl | 15.6 | 32.4 | 23.3 | 92.8 | 45.5 | 96.8 | 86.4 | 9.33 (≈ 27.3 µM) | 26.9 | 1 (≈ 2.93 µM) | 1.7 (≈ 4.98 µM) | 25.2 | > 100 | 42.4 | 7.4 | 98.4 | 99.5 | 43.7 | 101 | 100 | inhibition of growth at 25 µg/mL [16]: 99.9% |
| COc1ccc2nc(Cl)c(/C=C3\SC(=S)NC3=O)cc2c1 | 20.8 | -25.3 | 23.1 | 61.2 | 31.3 | 87.8 | 90.5 | > 30 | 22.2 | 3.7 (≈ 11 µM) | 5 (≈ 14.8 µM) | 24.9 | > 100 | 4.7 | -67.9 | 86.3 | 96 | 14.7 | 99 | 81.6 | inhibition of growth at 25 µg/mL [16]: 88.2% |
| COc1ccc2cc(/C=C3\SC(=S)NC3=O)c(Cl)nc2c1 | – | -28.4 | -6.28 | 35.5 | 30.1 | 103 | 104 | > 30 | 27.6 | 1.7 (≈ 5.05 µM) | 2.9 (≈ 8.61 µM) | 29.8 | > 100 | 36.4 | -60.1 | 98.9 | 98.9 | 60.2 | 100 | 99.8 | inhibition of growth at 25 µg/mL [16]: 98.4% |
| O=C(O)CN1C(=O)/C(=C/c2cc3cc(F)ccc3nc2Cl)SC1=S | – | 22.6 | -22.9 | -1.67 | 9.01 | 27.7 | 83.2 | > 30 | 33.7 | > 30 | > 30 | 20.8 | > 100 | 9.18 | – | – | – | – | 99.8 | 99.8 | – |
| CCOc1ccc2nc(Cl)c(/C=C3\SC(=S)NC3=O)cc2c1 | 28.6 | -9.88 | 28.7 | 28 | 30.2 | 105 | 93 | 28.4 (≈ 80.9 µM) | 23.9 | – | – | 30.1 | > 100 | 71.7 | -51.8 | 96.8 | 98.2 | 50 | 99.6 | 100 | inhibition of growth at 25 µg/mL [16]: 98.6% |
| Cc1cccc2cc(/C=C3\SC(=S)NC3=O)c(Cl)nc12 | 7.8 | -17.5 | 29.6 | 39.9 | 32.1 | 103 | 99.8 | > 30 | 32.9 | 3.7 (≈ 11.5 µM) | 6.5 (≈ 20.3 µM) | 30.9 | > 100 | -0.35 | -28.7 | 93.2 | 99.5 | 10.4 | 100 | 101 | inhibition of growth at 25 µg/mL [16]: 99.3% |
